Measured values reported in ChEMBL document CHEMBL1144203, “Synthesis and antiviral evaluation of acyclic azanucleosides developed from sulfanilamide as a lead structure” (Bioorg Med Chem, 2008).
Active and inactive are the calls of the source. The calls are words filed in the database; no cut-off is given here.

Experiments:
[1] = Cytotoxicity against HEL cells assessed as alteration in cell morphology by MTS assay; assay type: cell-based; conditions: human
Summary of the method: (§1)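 Uninfected host cells (HEL or HeLa) exposed to compounds […]. The minimal cytotoxic concentration (MCC) is the lowest concentration causing a microscopically detectable change in normal cell morphology. CC50 is the concentration giving a 50% fall in cell viability by the colorimetric formazan-based MTS assay.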

HeLa [2] = assay: Cytotoxicity against human HeLa cells assessed as alteration in cell morphology by MTS assay; assay type: functional; summary of the method: as §1
[3] = Cytotoxicity against african green monkey Vero cells assessed as alteration in cell morphology by MTS assay; assay type: cell-based; conditions: chlorocebus sabaeus
Summary of the method: (§2)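 Uninfected host cells were exposed to compound and examined under the microscope. MCC was the minimal compound concentration causing a microscopically detectable change in normal cell morphology.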

[4] = Cytotoxicity against MDCK cells assessed as decrease in cell viability by MTS assay; assay type: cell-based, Canis lupus familiaris; conditions: dog
Summary of the method: (§3)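 Uninfected host cells were exposed to compound. CC50 was taken as the concentration giving a 50% fall in cell viability, measured by a colorimetric formazan-based MTS assay.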

[5] = Cytotoxicity against MDCK cells assessed as alteration in cell morphology by MTS assay; assay type: cell-based, Canis lupus familiaris; conditions: dog; summary of the method: as §2
Sindbis virus = assay: Antiviral activity against Sindbis virus infected in Vero cells assessed as inhibition of virus-induced cytopathic effect at 100 uM by MTS assay; assay type: functional, organism-based
Summary of the method: (§4)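 Vero cell monolayers were infected with the virus in cell-based CPE assays. EC50 is the concentration giving 50% inhibition of virus-induced cytopathic effect, scored visually or by MTS formazan colorimetric cell-viability read-out. The highest concentration tested was 100 μM for most compounds and lower for a few.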

[6] = test system: Mammalian orthoreovirus 1; assay: Antiviral activity against Reovirus1 infected in Vero cells assessed as inhibition of virus-induced cytopathic effect at 100 uM by MTS assay; assay type: functional, organism-based; summary of the method: as §4
Felid alphaherpesvirus 1 = assay: Antiviral activity against feline herpes virus infected in CRFK cells assessed as inhibition of virus-induced cytopathic effect at 100 uM by MTS assay; assay type: functional, organism-based
[7] = Cytotoxicity against CRFK cells assessed as decrease in cell viability upto 100 uM by MTS assay; assay type: cell-based, Felis catus; conditions: cat
[8] = test system: Respiratory syncytial virus; assay: Antiviral activity against respiratory syncytial virus infected in HeLa cells assessed as inhibition of virus-induced cytopathic effect at 100 uM by MTS assay; assay type: functional, organism-based
Summary of the method: (§5)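 HeLa cells were infected with the virus, and compounds were tested up to 100 μM. EC50 is the concentration that halves virus-induced cytopathic effect, read by visual CPE scoring or by MTS formazan colorimetric viability measurement.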

Feline coronavirus = assay: Antiviral activity against feline coronavirus infected in CRFK cells assessed as inhibition of virus-induced cytopathic effect at 100 uM by MTS assay; assay type: functional, organism-based
Coxsackievirus B4 [9] = assay: Antiviral activity against Coxsackievirus B4 infected in Vero cells assessed as inhibition of virus-induced cytopathic effect at 100 uM by MTS assay; assay type: functional, organism-based; summary of the method: as §4
Human respirovirus 3 = assay: Antiviral activity against Parainfluenza 3 virus infected in Vero cells assessed as inhibition of virus-induced cytopathic effect at 100 uM by MTS assay; assay type: functional, organism-based; summary of the method: as §4
Human alphaherpesvirus 2 = assay: Antiviral activity against HSV2 virus infected in HEL cells assessed as inhibition of virus-induced cytopathic effect at 100 uM by MTS assay; assay type: functional, organism-based
Punta Toro virus [10] = assay: Antiviral activity against Punta Toro virus infected in Vero cells assessed as inhibition of virus-induced cytopathic effect at 100 uM by MTS assay; assay type: functional, organism-based; summary of the method: as §4
HEL = assay: Cytotoxicity against HEL cells assessed as decrease in cell viability upto 100 uM by MTS assay; assay type: cell-based; conditions: human
Human alphaherpesvirus 1 = assay: Antiviral activity against HSV1 virus infected in HEL cells assessed as inhibition of virus-induced cytopathic effect at 100 uM by MTS assay; assay type: functional, organism-based
Coxsackievirus B4 [11] = assay: Antiviral activity against Coxsackievirus B4 infected in HeLa cells assessed as inhibition of virus-induced cytopathic effect at 100 uM by MTS assay; assay type: functional, organism-based; summary of the method: as §5
HeLa [12] = assay: Cytotoxicity against human HeLa cells assessed as decrease in cell viability upto 100 uM by MTS assay; assay type: functional, cell-based
Summary of the method: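 Uninfected HeLa host cells were tested up to 100 μM. CC50 is the concentration causing a 50% drop in cell viability by colorimetric formazan-based MTS assay. Alternatively, MCC is the minimal concentration giving microscopically detectable alteration of normal cell morphology.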

MDCK = assay: Cytotoxicity against MDCK cells assessed as decrease in cell viability upto 100 uM by MTS assay; assay type: cell-based, Canis lupus familiaris; conditions: dog
[13] = Cytotoxicity against CRFK cells assessed as decrease in cell viability by MTS assay; assay type: cell-based, Felis catus; conditions: cat; summary of the method: as §3
Punta Toro virus [14] = assay: Antiviral activity against Punta Toro virus infected in Vero cells assessed as inhibition of virus-induced cytopathic effect by MTS assay; assay type: functional, organism-based
Summary of the method: (§6)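 Vero cell monolayers infected with Coxsackie B4 virus or Punta Toro virus, with test compounds at up to 100 μM. EC50 is the concentration giving 50% inhibition of virus-induced cytopathic effect (CPE), scored visually or from cell viability by the colorimetric formazan-based MTS assay.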

Coxsackievirus B4 [15] = assay: Antiviral activity against Coxsackievirus B4 infected in Vero cells assessed as inhibition of virus-induced cytopathic effect by MTS assay; assay type: functional, organism-based; conditions: Enterovirus B; summary of the method: as §6

## NC(=O)c1ncn([C@@H]2O[C@H](CO)[C@@H](O)[C@H]2O)n1 [RIBAVIRIN]
[1]
  MCC: > 250 µM
HeLa [2]
  MCC: > 250 µM
[3]
  MCC: > 250 µM
[4]
  CC50: > 100 µM
[5]
  MCC: 100 µM

## NC12CC3CC(CC(C3)C1)C2 [AMANTADINE]
[4]
  CC50: > 100 µM
[5]
  MCC: > 100 µM

## CC(=O)Nc1ccc(S(=O)(=O)N(CCOC(=O)C(C)(C)C)Cn2ccc(=O)[nH]c2=O)cc1
Sindbis virus
  Activity: inactive
[6]
  Activity: inactive
Felid alphaherpesvirus 1
  Activity: inactive
[7]
  Activity: Not Active
[8]
  Activity: inactive
Feline coronavirus
  Activity: inactive
Coxsackievirus B4 [9]
  Activity: inactive
Human respirovirus 3
  Activity: inactive
[3]
  MCC: 40 µM
Human alphaherpesvirus 2
  Activity: inactive
Punta Toro virus [10]
  Activity: inactive
HEL
  Activity: Not Active
Human alphaherpesvirus 1
  Activity: inactive
Coxsackievirus B4 [11]
  Activity: inactive
HeLa [12]
  Activity: inactive
MDCK
  Activity: Not Active

## CCOC(=O)C1=C[C@@H](OC(CC)CC)[C@H](NC(C)=O)[C@@H](N)C1 [OSELTAMIVIR]
[4]
  CC50: > 100 µM
[5]
  MCC: > 100 µM

## Cc1cn(CN(CCOC(=O)C(C)(C)C)S(=O)(=O)c2ccc([N+](=O)[O-])cc2)c(=O)[nH]c1=O
Sindbis virus
  Activity: inactive
[6]
  Activity: inactive
Felid alphaherpesvirus 1
  Activity: inactive
[8]
  Activity: inactive
Feline coronavirus
  Activity: inactive
Coxsackievirus B4 [9]
  Activity: inactive
Human respirovirus 3
  Activity: inactive
Human alphaherpesvirus 2
  Activity: inactive
Punta Toro virus [10]
  Activity: inactive
HEL
  Activity: Not Active
Human alphaherpesvirus 1
  Activity: inactive
Coxsackievirus B4 [11]
  Activity: inactive
[13]
  CC50: 53 µM
HeLa [12]
  Activity: inactive
MDCK
  Activity: Not Active

## Nc1nc(O)c2ncn(COC(CO)CO)c2n1 [GANCICLOVIR]
[1]
  MCC: > 100 µM
[13]
  CC50: > 100 µM

## CC(C)(C)C(=O)OCCN(Cn1cc(F)c(=O)[nH]c1=O)S(=O)(=O)c1ccccc1[N+](=O)[O-]
Sindbis virus
  Activity: inactive
[6]
  Activity: inactive
Felid alphaherpesvirus 1
  Activity: inactive
[8]
  Activity: inactive
Feline coronavirus
  Activity: inactive
Coxsackievirus B4 [9]
  Activity: inactive
Human respirovirus 3
  Activity: inactive
[4]
  CC50: > 100 µM
Human alphaherpesvirus 2
  Activity: inactive
Punta Toro virus [10]
  Activity: inactive
[5]
  MCC: 4 µM
HEL
  Activity: Not Active
Human alphaherpesvirus 1
  Activity: inactive
Coxsackievirus B4 [11]
  Activity: inactive
[13]
  CC50: 14 µM
HeLa [12]
  Activity: inactive

## Nc1nc2c(ncn2COCCO)c(=O)[nH]1 [ACYCLOVIR]
[1]
  MCC: > 250 µM

## CC(=O)Nc1ccc(S(=O)(=O)N(CCOC(=O)C(C)(C)C)Cn2cc(C)c(=O)[nH]c2=O)cc1
Sindbis virus
  Activity: inactive
[6]
  Activity: inactive
Felid alphaherpesvirus 1
  Activity: inactive
[7]
  Activity: Not Active
[8]
  Activity: inactive
Feline coronavirus
  Activity: inactive
Coxsackievirus B4 [9]
  Activity: inactive
Human respirovirus 3
  Activity: inactive
[3]
  MCC: 40 µM
Human alphaherpesvirus 2
  Activity: inactive
Punta Toro virus [10]
  Activity: inactive
HEL
  Activity: Not Active
Human alphaherpesvirus 1
  Activity: inactive
Coxsackievirus B4 [11]
  Activity: inactive
HeLa [12]
  Activity: inactive
MDCK
  Activity: Not Active

## CC(=O)Nc1ccc(S(=O)(=O)N(CCO)Cn2cc(C)c(=O)[nH]c2=O)cc1
Sindbis virus
  Activity: inactive
[6]
  Activity: inactive
Felid alphaherpesvirus 1
  Activity: inactive
[7]
  Activity: Not Active
[8]
  Activity: inactive
Feline coronavirus
  Activity: inactive
Coxsackievirus B4 [9]
  Activity: inactive
Human respirovirus 3
  Activity: inactive
Human alphaherpesvirus 2
  Activity: inactive
Punta Toro virus [10]
  Activity: inactive
HEL
  Activity: Not Active
Human alphaherpesvirus 1
  Activity: inactive
Coxsackievirus B4 [11]
  Activity: inactive
HeLa [12]
  Activity: inactive
MDCK
  Activity: Not Active

## Cc1cn(CN(CCOC(=O)C(C)(C)C)S(=O)(=O)c2ccccc2[N+](=O)[O-])c(=O)[nH]c1=O
Sindbis virus
  Activity: inactive
[6]
  Activity: inactive
Felid alphaherpesvirus 1
  Activity: inactive
[7]
  Activity: Not Active
[8]
  Activity: inactive
Feline coronavirus
  Activity: inactive
Human respirovirus 3
  Activity: inactive
Punta Toro virus [14]
  EC50: 100 µM
Human alphaherpesvirus 2
  Activity: inactive
HEL
  Activity: Not Active
Coxsackievirus B4 [15]
  EC50: 100 µM
Human alphaherpesvirus 1
  Activity: inactive
Coxsackievirus B4 [11]
  Activity: inactive
HeLa [12]
  Activity: inactive
MDCK
  Activity: Not Active

## Cc1cn(CN(CCO)S(=O)(=O)c2cccc(N)c2)c(=O)[nH]c1=O
Sindbis virus
  Activity: inactive
[6]
  Activity: inactive
Felid alphaherpesvirus 1
  Activity: inactive
[7]
  Activity: Not Active
[8]
  Activity: inactive
Feline coronavirus
  Activity: inactive
Coxsackievirus B4 [9]
  Activity: inactive
Human respirovirus 3
  Activity: inactive
Human alphaherpesvirus 2
  Activity: inactive
Punta Toro virus [10]
  Activity: inactive
HEL
  Activity: Not Active
Human alphaherpesvirus 1
  Activity: inactive
Coxsackievirus B4 [11]
  Activity: inactive
HeLa [12]
  Activity: inactive
MDCK
  Activity: Not Active

## CC(C)(C)C(=O)OCCN(Cn1ccc(=O)[nH]c1=O)S(=O)(=O)c1cccc([N+](=O)[O-])c1
Sindbis virus
  Activity: inactive
[6]
  Activity: inactive
Felid alphaherpesvirus 1
  Activity: inactive
[7]
  Activity: Not Active
[8]
  Activity: inactive
Feline coronavirus
  Activity: inactive
Coxsackievirus B4 [9]
  Activity: inactive
Human respirovirus 3
  Activity: inactive
Human alphaherpesvirus 2
  Activity: inactive
Punta Toro virus [10]
  Activity: inactive
HEL
  Activity: Not Active
Human alphaherpesvirus 1
  Activity: inactive
Coxsackievirus B4 [11]
  Activity: inactive
HeLa [12]
  Activity: inactive
MDCK
  Activity: Not Active

## CC(N)C12CC3CC(CC(C3)C1)C2 (stereo not drawn) [RIMANTADINE]
[4]
  CC50: > 100 µM
[5]
  MCC: > 100 µM

## CC(C)(C)C(=O)OCCN(Cn1ccc(=O)[nH]c1=O)S(=O)(=O)c1ccc([N+](=O)[O-])cc1
Sindbis virus
  Activity: inactive
[6]
  Activity: inactive
Felid alphaherpesvirus 1
  Activity: inactive
[8]
  Activity: inactive
Feline coronavirus
  Activity: inactive
Coxsackievirus B4 [9]
  Activity: inactive
Human respirovirus 3
  Activity: inactive
Human alphaherpesvirus 2
  Activity: inactive
Punta Toro virus [10]
  Activity: inactive
HEL
  Activity: Not Active
Human alphaherpesvirus 1
  Activity: inactive
Coxsackievirus B4 [11]
  Activity: inactive
[13]
  CC50: 49 µM
HeLa [12]
  Activity: inactive
MDCK
  Activity: Not Active

## O=c1[nH]c(=O)n([C@H]2C[C@H](O)[C@@H](CO)O2)cc1/C=C/Br [BRIVUDINE]
[1]
  MCC: > 250 µM
HeLa [2]
  MCC: > 250 µM
[3]
  MCC: > 250 µM

## CC(C)(C)C(=O)OCCN(Cn1cc(F)c(=O)[nH]c1=O)S(=O)(=O)c1ccc([N+](=O)[O-])cc1
Sindbis virus
  Activity: inactive
[6]
  Activity: inactive
Felid alphaherpesvirus 1
  Activity: inactive
[8]
  Activity: inactive
Feline coronavirus
  Activity: inactive
Coxsackievirus B4 [9]
  Activity: inactive
Human respirovirus 3
  Activity: inactive
[4]
  CC50: 69 µM
Human alphaherpesvirus 2
  Activity: inactive
Punta Toro virus [10]
  Activity: inactive
[5]
  MCC: 20 µM
HEL
  Activity: Not Active
Human alphaherpesvirus 1
  Activity: inactive
Coxsackievirus B4 [11]
  Activity: inactive
[13]
  CC50: 44 µM
HeLa [12]
  Activity: inactive

## Nc1ncnc2c1ncn2C[C@H](O)CO [(S)-DHPA]
HeLa [2]
  MCC: > 250 µM
[3]
  MCC: > 250 µM
